Laboratory results from ChEMBL document CHEMBL1177744, “An efficient and economical MTT assay for determining the antioxidant activity of plant natural product extracts and pure compounds” (J Nat Prod, 2010).
Several values for one entry are separate records, joined by “and”; a condition that tells them apart may be missing. Equal values may be shown once.

experiment: Antioxidant activity assessed as formazan formation induced absorbance changes at 25 ppm at 570 nm at 37 degC for 6 hrs by MTT assay; type: functional
How it was run: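 Cell-free redox assay: MTT in water (190 µL) vortexed 1 min with sample (10 µL) in DMSO in a capped 2 mL glass vial. DMSO (200 µL) then added to give 50:50 water-DMSO, and the mixture vortexed again. Incubated 6 h at 37 °C, then 200 µL read at 570 nm for formazan. Triplicates, experiment repeated 10 times, mean absorbance reported.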

Row | SMILES | deltaA
1 | CCCCCCCCCCCCCCCCCCCCCCC(=O)O | 0.27
2 | O=C1O[C@H]([C@@H](O)CO)C(O)=C1O | 0.5
3 | O=c1c(O)c(-c2ccc(O)c(O)c2)oc2cc(O)cc(O)c12 | 0.75 and 0.3
4 | CC(C)(C)c1cc(O)ccc1O | 0.51
5 | Cc1c(C)c2c(c(C)c1O)CC[C@@](C)(CCC[C@H](C)CCC[C@H](C)CCCC(C)C)O2 | 0.56
6 | O=C(/C=C/c1ccc(O)cc1)CC(=O)/C=C/c1ccc(O)cc1 | 0.37
7 | CCCCCCCCCCCCCCCCCC(=O)O | 0.47
8 | COc1ccc(-c2coc3cc(O)ccc3c2=O)cc1 | 0.2
9 | CCCCCCCCCCCCCCCCCCCCCC(=O)O | 0.25
10 | O=C(O)CCc1ccc(O)cc1 | 0.17
11 | C[C@H]1O[C@@H](OC[C@@H]2O[C@H](Oc3cc4c(O)cc(O)cc4[o+]c3-c3ccc(O)c(O)c3)[C@@H](O[C@@H]3O[C@H](CO)[C@@H](O)[C@H](O)[C@H]3O)[C@H](O)[C@H]2O)[C@@H](O)[C@@H](O)[C@@H]1O | 0.28
12 | O=C(O)C1=C/C(=C\C=[N+]2/c3cc(O)c(O[C@@H]4O[C@H](CO)[C@@H](O)[C@H](O)[C@H]4O)cc3C[C@H]2C(=O)[O-])C[C@@H](C(=O)O)N1 | 0.6
13 | O=C(O)/C=C/c1ccc2c(c1)OCO2 | 0.19
14 | CCCCCCCCCCCCCCCCCCC(=O)O | 0.53
15 | O=c1c(-c2ccc(O)cc2)coc2cc(O)ccc12 | 0.48
16 | COc1cc(C(=O)O)ccc1O | 0.19
17 | CCCCCCCCCCCCCCCCCCCCCCCC(=O)O | 0.16
18 | O=c1cc(-c2ccccc2)oc2cc(O)cc(O)c12 | 0.3
19 | CCCCCCCCC(=O)O | 0.16
20 | COc1cc(/C=C/C(=O)O)ccc1O | 0.29
21 | Oc1cc(O)c2c(c1)O[C@H](c1ccc(O)c(O)c1)[C@H](O)C2 | 0.17
22 | CC(C)CCC[C@@H](C)[C@H]1CC[C@H]2[C@@H]3CC=C4C[C@@H](O)CC[C@]4(C)[C@H]3CC[C@]12C | 0.22
23 | CCCCCCCC/C=C\CCCCCCCCCCCC(=O)O | 0.68
24 | CCCCCCCC(=O)O | 0.17
25 | CC/C=C\C/C=C\C/C=C\CCCCCCCC(=O)OC | 0.25

Row | SMILES | deltaA
26 | O=C(O[C@@H]1Cc2c(O)cc(O)cc2O[C@H]1c1cc(O)c(O)c(O)c1)c1cc(O)c(O)c(O)c1 | 0.92
27 | COc1cc(/C=C/C(=O)CC(=O)/C=C/c2ccc(O)c(OC)c2)ccc1O | 0.85
28 | C[C@H]1O[C@@H](Oc2cc3c(O)cc(O)cc3[o+]c2-c2ccc(O)c(O)c2)[C@@H](O[C@@H]2O[C@H](CO)[C@@H](O)[C@H](O)[C@H]2O)[C@@H](O)[C@@H]1O | 0.17
29 | Cc1cc(C(C)(C)C)c(O)c(C(C)(C)C)c1 | 0.51
30 | COc1ccc(-c2cc(=O)c3c(O)cc(O)cc3o2)cc1 | 0.26
31 | CC12CCC(CC1=O)C2(C)C (centres undefined) | 0.24
32 | COc1ccc(-c2cc(=O)c3ccc(O)cc3o2)cc1 | 0.23
33 | CC1=C(/C=C/C(C)=C/C=C/C(C)=C/C=C/C=C(C)/C=C/C=C(C)/C=C/C2=C(C)CCCC2(C)C)C(C)(C)CCC1 | 0.32
34 | CC(C)CCC[C@@H](C)[C@H]1CC[C@H]2[C@@H]3CC=C4C[C@@H](O[C@@H]5O[C@H](CO)[C@@H](O)[C@H](O)[C@H]5O)CC[C@]4(C)[C@H]3CC[C@]12C | 0.3
35 | C[C@@H]1O[C@@H](Oc2c(-c3ccc(O)c(O)c3)oc3cc(O)cc(O)c3c2=O)[C@H](O)[C@H](O)[C@H]1O | 0.3
36 | C[C@H]1[C@H](C)CC[C@]2(C(=O)O)CC[C@]3(C)C(=CC[C@@H]4[C@@]5(C)CC[C@H](O)C(C)(C)[C@@H]5CC[C@]43C)[C@H]12 | 0.43
37 | Cc1cccc(O)c1O | 0.86
38 | COC(=O)/C=C/C(C)=C\C=C\C(C)=C\C=C\C=C(C)\C=C\C=C(C)\C=C\C(=O)O | 0.61
39 | COc1ccc2ccc(=O)oc2c1 | 0.18
40 | COc1ccccc1-c1cc(=O)c2c(OC)cccc2o1 | 0.27
41 | O=C(/C=C/c1ccc(O)c(O)c1)O[C@@H]1C[C@](O)(C(=O)O)C[C@@H](O)[C@H]1O | 0.72
42 | Oc1cccc(O)c1O | 0.86
43 | Oc1cc(O)c2c(c1)O[C@@H](c1ccc(O)c(O)c1)[C@H](O)C2 | 0.53
44 | Oc1cc(O)c2c(c1)O[C@H](c1ccc(O)c(O)c1)[C@@H](O)C2 | 0.88
45 | O=C(O[C@@H]1Cc2c(O)cc(O)cc2O[C@@H]1c1ccc(O)c(O)c1)c1cc(O)c(O)c(O)c1 | 1.18
46 | O=c1cc(-c2ccc(O)c(O)c2)oc2cc(O)cc(O)c12 | 0.66
47 | CCCCCCCCCCCCCCCCC(=O)O | 0.91
48 | CCCCCCCCCCCCCC(=O)O | 0.58
49 | COc1ccc(-c2cc(=O)c3ccc(OC)cc3o2)cc1 | 0.17
50 | O=C(O)c1ccc(O)cc1 | 0.13

Row | SMILES | deltaA
51 | CCCCCCCCCCCCCCCCCCCC(=O)O | 0.25
52 | CCCCCCCCCCCCC(=O)O | 0.47
53 | CCCCCCCCCC(=O)O | 0.51
54 | O=c1cc(-c2ccccc2)oc2c(O)c(O)ccc12 | 0.49
55 | O=C(O)/C=C/c1ccc(O)cc1 | 0.15
56 | COc1cc(O)c2c(=O)c(OC)c(-c3ccc(OC)c(OC)c3)oc2c1 | 0.23
57 | COc1ccc(-c2coc3cc(O)cc(O)c3c2=O)cc1 | 0.37
58 | CCCCCC/C=C\CCCC(=O)O | 0.17
59 | O=c1cc(-c2ccc(O)cc2)oc2cc(O)cc(O)c12 | 0.14
60 | Oc1cc(O)c2c(c1)OC(c1ccc(O)c(O)c1)C(O)C2 (racemic) | 1.18
61 | O=C(O)/C=C/c1ccc(O)c(O)c1 | 0.69
62 | COc1cc(/C=C/C(O)=C/C(=O)/C=C/c2ccc(O)cc2)ccc1O | 0.61
63 | O=c1c(-c2ccc(O)cc2)coc2cc(O[C@@H]3O[C@H](CO)[C@@H](O)[C@H](O)[C@H]3O)cc(O)c12 | 0.33
64 | CCCCCCCCCCCC(=O)O | 0.19
65 | Oc1cc(O)c2c(c1)O[C@@H](c1cc(O)c(O)c(O)c1)[C@H](O)C2 | 0.99
66 | CCCCCCCC/C=C\CCCCCCCCCCCCCC(=O)O | 0.89
67 | CCCCCCCCCCCCCCCCCCCCC(=O)O | 0.22
68 | CC(C)=CCC/C(C)=C/C=C/C(C)=C/C=C/C(C)=C/C=C/C=C(C)/C=C/C=C(C)/C=C/C=C(\C)CCC=C(C)C | 0.59
69 | CCCCCCCCCCC(=O)O | 0.19
70 | O=C(O)CC(=O)OC[C@@H]1O[C@H](Oc2cc3c(O)cc(O)cc3[o+]c2-c2ccc(O)c(O)c2)[C@@H](O)[C@H](O)[C@H]1O | 0.2
71 | CCCCC/C=C\C/C=C\CCCCCCCC(=O)O | 0.68
72 | CCCC/C=C\CCCCCCCCC(=O)O | 0.19
73 | O=c1c(-c2ccc(O)cc2)coc2cc(O)cc(O)c12 | 0.29
74 | COc1ccc(-c2cc(=O)c3ccccc3o2)cc1 | 0.24
